Reference: ChEMBL document CHEMBL2434842, “Approaches to protozoan drug discovery: phenotypic screening” (J Med Chem, 2013)
Where a name gives a salt, the structure may show the parent alone.

Tests used:
Plasmodium falciparum [1] = test: Antimalarial activity against asexual stage of Plasmodium falciparum 3D7 after 72 hrs by image-based HTS assay; assay type: functional, organism-based; details: 3D7, 72 h
Plasmodium falciparum [2] = test: Antimalarial activity against late (4 to 5) gametocytic stage of Plasmodium falciparum after 72 hrs by image-based HTS assay; assay type: functional, organism-based
In short: (§1)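 P. falciparum early (I–III) or late (IV–V) gametocytes from the authors' large-scale synchronized culture. Exposed to compound in dose response for 72 h. Activity read in an image-based assay. IC50 from duplicate or triplicate points, n ≥ 2, reported as mean ± SD.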

Plasmodium falciparum [3] = test: Antimalarial activity against early (1 to 3) gametocytic stage of Plasmodium falciparum after 72 hrs by image-based HTS assay; assay type: functional, organism-based; in short: as §1
[4] = Selectivity ratio of cytotoxic activity against mouse NIH/3T3 cells to antitrypanosomal activity against amastigote stage of Trypanosoma cruzi
Trypanosoma cruzi = test: Antitrypanosomal activity against amastigote stage of Trypanosoma cruzi infected in mouse NIH/3T3 cells after 48 hrs by Hoechst staining assay; assay type: functional, organism-based; details: NIH3T3, 48 h
[5] = test system: Trypanosoma brucei brucei; test: Antitrypanosomal activity against bloodstream form of Trypanosoma brucei brucei 427 after 3 days by Alamar Blue assay; assay type: functional, organism-based; details: Trypanosoma brucei, 427, 72 h
Plasmodium falciparum [6] = test: Antimalarial activity against late (4 to 5) gametocytic stage of Plasmodium falciparum at 120 uM after 72 hrs by image-based HTS assay relative to control; assay type: functional
[7] = test system: Trypanosoma brucei brucei; test: Trypanocidal activity against Trypanosoma brucei brucei by Alamar Blue assay; assay type: functional, organism-based
Plasmodium falciparum [8] = test: Antimalarial activity against early (1 to 3) gametocytic stage of Plasmodium falciparum at 120 uM after 72 hrs by image-based HTS assay relative to control; assay type: functional
Plasmodium falciparum [9] = test: Antimalarial activity against late (4 to 5) gametocytic stage of Plasmodium falciparum at 100 uM after 72 hrs by image-based HTS assay relative to control; assay type: functional
In short: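 Image-based assay on late-stage (IV–V) P. falciparum gametocytes taken from large-scale production of pure synchronized gametocytes. Compound exposure was 72 h in dose response, with duplicate or triplicate points per concentration and n ≥ 2 independent runs.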

Work on CCN(CC)Cc1cc(Nc2ccnc3cc(Cl)ccc23)ccc1O yielded an IC50 (Plasmodium falciparum [1]) of 28 nM, an IC50 (Plasmodium falciparum [2]) of 4490 nM and an IC50 (Plasmodium falciparum [3]) of 159 nM.
Molecule COc1ccc2nc3cc(Cl)ccc3c(Nc3cc(CN4CCCC4)c(O)c(CN4CCCC4)c3)c2n1 [PYRONARIDINE] has an IC50 (Plasmodium falciparum [1]) of 46 nM, an IC50 (Plasmodium falciparum [2]) of 1300 nM and an IC50 (Plasmodium falciparum [3]) of 131 nM.
Molecule N#C/C(=C1/SCC(c2ccccc2Cl)S1)n1ccnc1 (stereo unspecified) [LANOCONAZOLE] has a selectivity ratio ([4]; NIH/3T3 cells) of 306 and an IC50 (Trypanosoma cruzi) of 67.1 nM.
With CC(=O)N1CCN(c2ccc(OCC3COC(Cn4ccnc4)(c4ccc(Cl)cc4Cl)O3)cc2)CC1 (stereo unspecified) [KETOCONAZOLE] the selectivity ratio ([4]; NIH/3T3 cells) was greater than 853 and the IC50 (Trypanosoma cruzi) was 22.7 nM.
In the case of COc1cc(C)c2c(Oc3cccc(C(F)(F)F)c3)c(OC)cc(NC(C)CCCN)c2n1 (stereo unspecified) [TAFENOQUINE], the IC50 (Plasmodium falciparum [1]) is reported as 1070 nM and the IC50 (Plasmodium falciparum [2]) is reported as 3370 nM.
With C/C=C/C[C@@H](C)[C@@H](O)[C@H]1C(=O)N[C@@H](CC)C(=O)N(C)CC(=O)N(C)[C@@H](CC(C)C)C(=O)N[C@@H](C(C)C)C(=O)N(C)[C@@H](CC(C)C)C(=O)N[C@@H](C)C(=O)N[C@H](C)C(=O)N(C)[C@@H](CC(C)C)C(=O)N(C)[C@@H](CC(C)C)C(=O)N(C)[C@@H](C(C)C)C(=O)N1C [CYCLOSPORINE] the IC50 [5] was 1.14 nM.
Clc1ccc(CO/N=C(\Cn2ccnc2)c2ccc(Cl)cc2Cl)c(Cl)c1 [OXICONAZOLE NITRATE] gave a selectivity ratio ([4]; nih/3t3) greater than 46.3 and an IC50 (Trypanosoma cruzi) of 388 nM.
C[C@H]1[C@H](OC(=O)CCC(=O)O)O[C@@H]2O[C@@]3(C)CC[C@H]4[C@H](C)CC[C@@H]1[C@@]24OO3 [ARTESUNATE] showed an IC50 (Plasmodium falciparum [2]) of 3.43 nM.
CC[C@]1(O)C[C@H]2CN(CCc3c([nH]c4ccccc34)[C@@](C(=O)OC)(c3cc4c(cc3OC)N(C=O)[C@H]3[C@@](O)(C(=O)OC)[C@H](OC(C)=O)[C@]5(CC)C=CCN6CC[C@]43[C@@H]65)C2)C1 [VINCRISTINE] gave an IC50 [5] of 30 nM.
In the case of Clc1ccccc1C(c1ccccc1)(c1ccccc1)n1ccnc1 [CLOTRIMAZOLE], the selectivity ratio ([4]; NIH/3T3 cells) is reported as greater than 87.2 and the IC50 (Trypanosoma cruzi) is reported as 187 nM.
Clc1ccc(COC(Cn2ccnc2)c2ccc(Cl)cc2Cl)c(Cl)c1 (stereo unspecified) [MICONAZOLE NITRATE] showed a selectivity ratio ([4]; nih/3t3) greater than 19.5 and an IC50 (Trypanosoma cruzi) of 826 nM.
For CC[C@H](C)C(=O)O[C@H]1CCC=C2C=C[C@H](C)[C@H](CC[C@@H]3C[C@@H](O)CC(=O)O3)[C@H]21 [MEVASTATIN], the IC50 [5] was 940 nM.
Molecule c1ccc(-c2ccc(C(c3ccccc3)n3ccnc3)cc2)cc1 (stereo unspecified) [BIFONAZOLE] has a selectivity ratio ([4]; NIH/3T3 cells) greater than 91.6 and an IC50 (Trypanosoma cruzi) of 204 nM.
Work on COc1cc(NC(C)CCCN)c2ncccc2c1 (stereo unspecified) [PRIMAQUINE] yielded an IC50 (Plasmodium falciparum [1]) of 6090 nM, an inhibition at 120 µM (Plasmodium falciparum [6]) of 40% and an IC50 (Plasmodium falciparum [3]) of 5860 nM.
With O=C1c2c(O)ccc(O)c2C(=O)c2c(NCCNCCO)ccc(NCCNCCO)c21 [MITOXANTRONE HYDROCHLORIDE] the IC50 [5] was 2.4 nM and the IC50 [7] was 1000 nM.
In the case of CCc1nc(N)nc(N)c1-c1ccc(Cl)cc1 [PYRIMETHAMINE], the IC50 (Plasmodium falciparum [1]) is reported as 14 nM, the inhibition at 120 µM (Plasmodium falciparum [6]) is reported as 100% and the inhibition at 120 µM (Plasmodium falciparum [8]) is reported as 40%.
CC[C@H](C)[C@H](NC(=O)[C@H]([C@@H](C)CC)N(C)C(C)=O)C(=O)N[C@H](C(=O)N[C@@H](CC(C)C)C(=O)[C@@]1(C)CO1)[C@@H](C)O [EPOXOMYCIN] gave an IC50 (Plasmodium falciparum [1]) of 2.2 nM and an IC50 (Plasmodium falciparum [2]) of 0.7 nM.
CCN(CC)CCCC(C)Nc1ccnc2cc(Cl)ccc12 (stereo unspecified) [CHLOROQUINE] showed an inhibition at 100 µM (Plasmodium falciparum [9]) of 100%.
C[C@@H](c1ncncc1F)[C@](O)(Cn1cncn1)c1ccc(F)cc1F [VORICONAZOLE] gave a selectivity ratio ([4]; NIH/3T3 cells) of 212 and an IC50 (Trypanosoma cruzi) of 96.5 nM.
Molecule CO[C@@]12[C@H](COC(N)=O)C3=C(C(=O)C(C)=C(N)C3=O)N1C[C@@H]1N[C@@H]12 [MITOMYCIN] has an IC50 [7] of 1000 nM.
In the case of C[C@H]1[C@@H](O)O[C@@H]2O[C@@]3(C)CC[C@H]4[C@H](C)CC[C@@H]1[C@@]24OO3 [ARTENIMOL], the IC50 (Plasmodium falciparum [1]) is reported as 0.7 nM.
Molecule COc1ccc(C[C@H](N)C(=O)N[C@H]2[C@@H](O)[C@H](n3cnc4c(N(C)C)ncnc43)O[C@@H]2CO)cc1 [PUROMYCIN] has an IC50 (Plasmodium falciparum [1]) of 64 nM, an IC50 (Plasmodium falciparum [2]) of 46 nM and an IC50 (Plasmodium falciparum [3]) of 137 nM.
In the case of O[C@@H](c1cc(C(F)(F)F)nc2c(C(F)(F)F)cccc12)[C@H]1CCCCN1 (relative stereo) [(S,R)-MEFLOQUINE], the IC50 (Plasmodium falciparum [1]) is reported as 200 nM and the IC50 (Plasmodium falciparum [3]) is reported as 220 nM.
Work on CC(=O)O[C@H]1C(=O)[C@@]2(C)[C@H]([C@H](OC(=O)c3ccccc3)[C@]3(O)C[C@H](OC(=O)[C@H](O)[C@@H](NC(=O)c4ccccc4)c4ccccc4)C(C)=C1C3(C)C)[C@]1(OC(C)=O)CO[C@@H]1C[C@@H]2O [PACLITAXEL] yielded an IC50 [7] of 1000 nM.
Molecule CC[C@]1(O)C[C@@H]2CN(CCc3c([nH]c4ccccc34)[C@@](C(=O)OC)(c3cc4c(cc3OC)N(C)[C@H]3[C@@](O)(C(=O)OC)[C@H](OC(C)=O)[C@]5(CC)C=CCN6CC[C@]43[C@@H]65)C2)C1 [VINBLASTINE] has an IC50 [5] of 94 nM.
